# Data reported in ChEMBL document CHEMBL5724801, “EUbOPEN Chemogenomics Library - Multiplex” (2024).
# Several values for one entry are separate records, joined by “and”; a condition that tells them apart may be missing. Equal entries are not always repeated.
# System: Fibroblast
# Assay: Multiplex assay against human fibroblast
# Assay type: toxicity, cell-based
# Outline: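 Values for tubulin, mitochondrial-mass and membrane-permeability phenotypes are per cents of cells with healthy nuclei. These cells were identified by CellPathfinder machine-learning gating of live cells that had been stained at seeding with Hoechst33342, BioTracker Green Microtubule Cytoskeleton Dye, MitoTracker Red and Annexin V Alexa Fluor 680 and imaged on a CQ1 microscope at 37°C and 5% CO2 after compound addition. The gating first set Hoechst high-intensity objects apart from normal cells, then split normal cells into healthy, pyknosed or fragmented nuclei, and pyknosed cells into mitotic or apoptotic.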
# [1] = 12 h, 1 µM, compound concentration 1 uM
# [2] = 12 h, 10 µM, compound concentration 10 uM
# [3] = 24 h, 1 µM, compound concentration 1 uM
# [4] = 24 h, 10 µM, compound concentration 10 uM
# [5] = 48 h, 1 µM, compound concentration 1 uM
# [6] = 48 h, 10 µM, compound concentration 10 uM
smiles,measurement,setting,value
Br.CS(=O)(=O)Nc1c(O)ccc2c1CCCC2C1=NCCN1 (stereo not drawn),Population Apoptotic (%),[1],17% and 31%
same,Population Healthy Nuclei (%),[1],76% and 47%
same,Population Hoechst High Intensity Objects (%),[1],1% and 8%
same,Population Membrane Permeable-Phenotype (%),[1],0% and 7%
same,Population Mitochondria Different-Phenotype (%),[1],5% and 8%
same,Population Mitotic Cells (%),[1],82% and 68%
same,Population Normal (%),[1],98% and 91%
same,Population Pyknosed Nuclei (%),[1],14% and 19%
same,Population Tubulin-Different-Phenotype (%),[1],20% and 38%
same,Total Cell Count,[1],167 and 192
same,Population Apoptotic (%),[2],38% and 33%
same,Population Fragmented Nuclei (%),[2],20% and 38%
same,Population Healthy Nuclei (%),[2],47% and 45%
same,Population Hoechst High Intensity Objects (%),[2],6% and 0%
same,Population Mitochondria Different-Phenotype (%),[2],7% and 5%
same,Population Mitotic Cells (%),[2],61% and 66%
same,Population Normal (%),[2],93% and 99%
same,Population Pyknosed Nuclei (%),[2],31% and 16%
same,Population Tubulin-Different-Phenotype (%),[2],21% and 43%
same,Total Cell Count,[2],148 and 129
same,Population Apoptotic (%),[3],56% and 33%
same,Population Fragmented Nuclei (%),[3],12% and 25%
same,Population Healthy Nuclei (%),[3],77% and 60%
same,Population Hoechst High Intensity Objects (%),[3],1% and 7%
same,Population Membrane Permeable-Phenotype (%),[3],0% and 2%
same,Population Mitochondria Different-Phenotype (%),[3],3% and 7%
same,Population Mitotic Cells (%),[3],43% and 66%
same,Population Normal (%),[3],98% and 92%
same,Population Pyknosed Nuclei (%),[3],10% and 14%
same,Population Tubulin-Different-Phenotype (%),[3],16% and 41%
same,Total Cell Count,[3],159 and 180
same,Population Apoptotic (%),[4],48% and 41%
same,Population Fragmented Nuclei (%),[4],16% and 41%
same,Population Healthy Nuclei (%),[4],60% and 44%
same,Population Hoechst High Intensity Objects (%),[4],3% and 0%
same,Population Membrane Permeable-Phenotype (%),[4],0% and 10%
same,Population Mitochondria Different-Phenotype (%),[4],2% and 10%
same,Population Mitotic Cells (%),[4],51% and 58%
same,Population Normal (%),[4],96% and 99%
same,Population Pyknosed Nuclei (%),[4],23% and 13%
same,Population Tubulin-Different-Phenotype (%),[4],24% and 41%
same,Total Cell Count,[4],148 and 130
same,Population Apoptotic (%),[5],57% and 38%
same,Population Fragmented Nuclei (%),[5],14% and 26%
same,Population Healthy Nuclei (%),[5],76% and 61%
same,Population Hoechst High Intensity Objects (%),[5],4% and 5%
same,Population Membrane Permeable-Phenotype (%),[5],4% and 0%
same,Population Mitochondria Different-Phenotype (%),[5],3% and 9%
same,Population Mitotic Cells (%),[5],42% and 61%
same,Population Normal (%),[5],95% and 94%
same,Population Pyknosed Nuclei (%),[5],8% and 12%
same,Population Tubulin-Different-Phenotype (%),[5],24% and 41%
same,Total Cell Count,[5],167 and 177
same,Population Apoptotic (%),[6],61% and 33%
same,Population Fragmented Nuclei (%),[6],22% and 48%
same,Population Healthy Nuclei (%),[6],61% and 44%
same,Population Hoechst High Intensity Objects (%),[6],6% and 1%
same,Population Membrane Permeable-Phenotype (%),[6],1% and 3%
same,Population Mitochondria Different-Phenotype (%),[6],2% and 9%
same,Population Mitotic Cells (%),[6],38% and 66%
same,Population Normal (%),[6],93% and 98%
same,Population Pyknosed Nuclei (%),[6],15% and 7%
same,Population Tubulin-Different-Phenotype (%),[6],21% and 45%
same,Total Cell Count,[6],145 and 127
CN(C)c1ccnc2sc3c(=O)n(N4CCCCCC4)cnc3c12,Population Apoptotic (%),[1],42% and 30%
same,Population Fragmented Nuclei (%),[1],17% and 28%
same,Population Healthy Nuclei (%),[1],64% and 51%
same,Population Hoechst High Intensity Objects (%),[1],3% and 6%
same,Population Membrane Permeable-Phenotype (%),[1],1% and 10%
same,Population Mitochondria Different-Phenotype (%),[1],3%
same,Population Mitotic Cells (%),[1],57% and 70%
same,Population Normal (%),[1],96% and 93%
same,Population Pyknosed Nuclei (%),[1],18% and 19%
same,Population Tubulin-Different-Phenotype (%),[1],29% and 44%
same,Total Cell Count,[1],144 and 162
same,Population Apoptotic (%),[2],44% and 49%
same,Population Fragmented Nuclei (%),[2],14% and 31%
same,Population Healthy Nuclei (%),[2],58% and 30%
same,Population Hoechst High Intensity Objects (%),[2],5% and 7%
same,Population Mitochondria Different-Phenotype (%),[2],14%
same,Population Mitotic Cells (%),[2],55% and 50%
same,Population Normal (%),[2],94% and 92%
same,Population Pyknosed Nuclei (%),[2],27% and 38%
same,Population Tubulin-Different-Phenotype (%),[2],75%
same,Total Cell Count,[2],141 and 145
same,Population Apoptotic (%),[3],48% and 50%
same,Population Fragmented Nuclei (%),[3],11% and 24%
same,Population Healthy Nuclei (%),[3],67% and 55%
same,Population Hoechst High Intensity Objects (%),[3],3% and 2%
same,Population Membrane Permeable-Phenotype (%),[3],0% and 10%
same,Population Mitochondria Different-Phenotype (%),[3],3% and 2%
same,Population Mitotic Cells (%),[3],51% and 50%
same,Population Normal (%),[3],96% and 97%
same,Population Pyknosed Nuclei (%),[3],21% and 19%
same,Population Tubulin-Different-Phenotype (%),[3],27% and 49%
same,Total Cell Count,[3],143 and 146
same,Population Apoptotic (%),[4],57% and 30%
same,Population Fragmented Nuclei (%),[4],13% and 35%
same,Population Healthy Nuclei (%),[4],58% and 41%
same,Population Hoechst High Intensity Objects (%),[4],5% and 8%
same,Population Membrane Permeable-Phenotype (%),[4],0% and 22%
same,Population Mitochondria Different-Phenotype (%),[4],18% and 24%
same,Population Mitotic Cells (%),[4],42% and 69%
same,Population Normal (%),[4],94% and 91%
same,Population Pyknosed Nuclei (%),[4],28% and 22%
same,Population Tubulin-Different-Phenotype (%),[4],63% and 85%
same,Total Cell Count,[4],130 and 128
same,Population Apoptotic (%),[5],64% and 36%
same,Population Fragmented Nuclei (%),[5],19% and 36%
same,Population Healthy Nuclei (%),[5],70% and 49%
same,Population Hoechst High Intensity Objects (%),[5],2% and 3%
same,Population Membrane Permeable-Phenotype (%),[5],0% and 6%
same,Population Mitochondria Different-Phenotype (%),[5],0% and 2%
same,Population Mitotic Cells (%),[5],35% and 63%
same,Population Normal (%),[5],97% and 96%
same,Population Pyknosed Nuclei (%),[5],10% and 14%
same,Population Tubulin-Different-Phenotype (%),[5],30% and 41%
same,Total Cell Count,[5],143 and 157
same,Population Apoptotic (%),[6],73% and 50%
same,Population Fragmented Nuclei (%),[6],22% and 47%
same,Population Healthy Nuclei (%),[6],47% and 42%
same,Population Hoechst High Intensity Objects (%),[6],8% and 6%
same,Population Membrane Permeable-Phenotype (%),[6],0% and 19%
same,Population Mitochondria Different-Phenotype (%),[6],25% and 13%
same,Population Mitotic Cells (%),[6],26% and 50%
same,Population Normal (%),[6],91% and 93%
same,Population Tubulin-Different-Phenotype (%),[6],76% and 86%
same,Total Cell Count,[6],138 and 131
